Tests used:
Assay type in all cases: functional
[1] = tested on: NCI-H322M; assay: Anticancer activity against human NCI-H322M cells assessed as cell growth promotion at 10^-5 M after 48 hrs by SRB assay relative to control
[2] = tested on: COLO 205; assay: Anticancer activity against human COLO205 cells assessed as cell growth promotion at 10^-5 M after 48 hrs by SRB assay relative to control
[3] = tested on: NCI-H226; assay: Anticancer activity against human NCI-H226 cells assessed as cell growth promotion at 10^-5 M after 48 hrs by SRB assay relative to control
[4] = tested on: LOX IMVI; assay: Anticancer activity against human LOXIMVI cells assessed as cell growth promotion at 10^-5 M after 48 hrs by SRB assay relative to control
[5] = tested on: UACC-62; assay: Anticancer activity against human UACC62 cells assessed as cell growth promotion at 10^-5 M after 48 hrs by SRB assay relative to control
[6] = tested on: UO-31; assay: Anticancer activity against human UO31 cells assessed as cell growth promotion at 10^-5 M after 48 hrs by SRB assay relative to control
[7] = tested on: OVCAR-8; assay: Anticancer activity against human OVCAR8 cells assessed as cell growth promotion at 10^-5 M after 48 hrs by SRB assay relative to control
[8] = tested on: K562; assay: Anticancer activity against human K562 cells assessed as cell growth promotion at 10^-5 M after 48 hrs by SRB assay relative to control
[9] = tested on: A549; assay: Anticancer activity against human A549 cells assessed as cell growth promotion at 10^-5 M after 48 hrs by SRB assay relative to control
[10] = tested on: PC-3; assay: Anticancer activity against human PC3 cells assessed as cell growth promotion at 10^-5 M after 48 hrs by SRB assay relative to control
[11] = tested on: OVCAR-5; assay: Anticancer activity against human OVCAR5 cells assessed as cell growth promotion at 10^-5 M after 48 hrs by SRB assay relative to control
[12] = tested on: HOP-62; assay: Anticancer activity against human HOP62 cells assessed as cell growth promotion at 10^-5 M after 48 hrs by SRB assay relative to control
[13] = tested on: MCF7; assay: Anticancer activity against human MCF7 cells assessed as cell growth promotion at 10^-5 M after 48 hrs by SRB assay relative to control
[14] = tested on: SK-MEL-28; assay: Anticancer activity against human SK-MEL-28 cells assessed as cell growth promotion at 10^-5 M after 48 hrs by SRB assay relative to control
[15] = tested on: NCI-H23; assay: Anticancer activity against human NCI-H23 cells assessed as cell growth promotion at 10^-5 M after 48 hrs by SRB assay relative to control
[16] = tested on: SF-539; assay: Anticancer activity against human SF539 cells assessed as cell growth promotion at 10^-5 M after 48 hrs by SRB assay relative to control
[17] = tested on: ACHN; assay: Anticancer activity against human ACHN cells assessed as cell growth promotion at 10^-5 M after 48 hrs by SRB assay relative to control
[18] = tested on: CCRF-CEM; assay: Anticancer activity against human CCRF-CEM cells assessed as cell growth promotion at 10^-5 M after 48 hrs by SRB assay relative to control
[19] = tested on: NCI-H460; assay: Anticancer activity against human NCI-H460 cells assessed as cell growth promotion at 10^-5 M after 48 hrs by SRB assay relative to control
[20] = Anticancer activity against human Hs 578T cells assessed as cell growth promotion at 10^-5 M after 48 hrs by SRB assay relative to control
[21] = tested on: HCT-116; assay: Anticancer activity against human HCT116 cells assessed as cell growth promotion at 10^-5 M after 48 hrs by SRB assay relative to control
[22] = tested on: HT-29; assay: Anticancer activity against human HT-29 cells assessed as cell growth promotion at 10^-5 M after 48 hrs by SRB assay relative to control
[23] = tested on: SNB-19; assay: Anticancer activity against human SNB19 cells assessed as cell growth promotion at 10^-5 M after 48 hrs by SRB assay relative to control
[24] = tested on: TK-10; assay: Anticancer activity against human TK10 cells assessed as cell growth promotion at 10^-5 M after 48 hrs by SRB assay relative to control
[25] = tested on: MDA-MB-435; assay: Anticancer activity against human MDA-MB-435 cells assessed as cell growth promotion at 10^-5 M after 48 hrs by SRB assay relative to control
[26] = tested on: MDA-MB-468; assay: Anticancer activity against human MDA-MB-468 cells assessed as cell growth promotion at 10^-5 M after 48 hrs by SRB assay relative to control
[27] = tested on: SK-OV-3; assay: Anticancer activity against human SKOV3 cells assessed as cell growth promotion at 10^-5 M after 48 hrs by SRB assay relative to control
[28] = tested on: MOLT-4; assay: Anticancer activity against human MOLT4 cells assessed as cell growth promotion at 10^-5 M after 48 hrs by SRB assay relative to control
[29] = tested on: NCI/ADR-RES; assay: Anticancer activity against human NCI/ADR-RES cells assessed as cell growth promotion at 10^-5 M after 48 hrs by SRB assay relative to control
[30] = tested on: M14; assay: Anticancer activity against human M14 cells assessed as cell growth promotion at 10^-5 M after 48 hrs by SRB assay relative to control
[31] = tested on: KM12; assay: Anticancer activity against human KM12 cells assessed as cell growth promotion at 10^-5 M after 48 hrs by SRB assay relative to control
[32] = tested on: OVCAR-3; assay: Anticancer activity against human OVCAR3 cells assessed as cell growth promotion at 10^-5 M after 48 hrs by SRB assay relative to control
[33] = tested on: HL-60(TB); assay: Anticancer activity against human HL-60(TB) cells assessed as cell growth promotion at 10^-5 M after 48 hrs by SRB assay relative to control
Summary of the method: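 NCI-60 single-dose screen: compound at 10^-5 M, 48 h at 37 °C, 5% CO2; cells grown in RPMI 1640 with 5% FBS and 2 mM L-glutamine, pre-incubated 24 h before dosing. Adherent cells fixed with cold TCA; endpoint is sulforhodamine B protein staining. Percent growth of treated cells is reported relative to untreated control.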

[34] = tested on: HCT-15; assay: Anticancer activity against human HCT15 cells assessed as cell growth promotion at 10^-5 M after 48 hrs by SRB assay relative to control
[35] = tested on: T47D; assay: Anticancer activity against human T47D cells assessed as cell growth promotion at 10^-5 M after 48 hrs by SRB assay relative to control
[36] = tested on: SK-MEL-5; assay: Anticancer activity against human SK-MEL-5 cells assessed as cell growth promotion at 10^-5 M after 48 hrs by SRB assay relative to control
[37] = tested on: UACC-257; assay: Anticancer activity against human UACC257 cells assessed as cell growth promotion at 10^-5 M after 48 hrs by SRB assay relative to control

Row | SMILES | Activity [1] [%] | Activity [2] [%] | Activity [3] [%] | Activity [4] [%] | Activity [5] [%] | Activity [6] [%] | Activity [7] [%] | Activity [8] [%] | Activity [9] [%] | Activity [10] [%] | Activity [11] [%] | Activity [12] [%] | Activity [13] [%] | Activity [14] [%] | Activity [15] [%] | Activity [16] [%] | Activity [17] [%] | Activity [18] [%] | Activity [19] [%] | Activity [20] [%] | other results
1 | O=C(Nc1ccccc1C(=O)Nc1ccc(/C=C/c2ccc(Cl)cc2)cc1)c1ccccc1 | 89.27 | 124 | 85.77 | 74.93 | 79.67 | 52.88 | 88.85 | 57.81 | 70.02 | 65.2 | 123 | 105 | 82.72 | 101 | 73.51 | 91.8 | 82.68 | 52.41 | 72.92 | 67.95 | Activity [21]: 49.35%; Activity [22]: 89.94%; Activity [23]: 74.25%; Activity [24]: 123%; Activity [25]: 82.15%; Activity [26]: 83.46%; Activity [27]: 95.35%; Activity [28]: 59.17%; Activity [29]: 95.06%; Activity [30]: 78.5%; Activity [31]: 64.38%; Activity [32]: 86.93%; Activity [33]: 94.11%; Activity [34]: 65.81%; Activity [35]: 82.14%; Activity [36]: 82.15%; Activity [37]: 94.73%
2 | COc1cc(/C=C/c2ccc(NC(=O)c3ccccc3NC(=O)c3ccccc3)cc2)ccc1O | 91.92 | 115 | 95.46 | 92 | 98.83 | 68.52 | 105 | 96.88 | 99.78 | 94.13 | 116 | 94.69 | 96.33 | 115 | 105 | 110 | 97.71 | 79.93 | 107 | 100 | Activity [21]: 92.7%; Activity [22]: 121%; Activity [23]: 104%; Activity [24]: 97.64%; Activity [25]: 107%; Activity [26]: 95.39%; Activity [27]: 96.53%; Activity [28]: 86.81%; Activity [29]: 117%; Activity [30]: 92.83%; Activity [31]: 106%; Activity [32]: 107%; Activity [33]: 97.49%; Activity [34]: 98.82%; Activity [35]: 89.85%; Activity [36]: 86.16%; Activity [37]: 104%
3 | O=C(Nc1ccccc1C(=O)Nc1ccc(/C=C/C=C/c2ccccc2)cc1)c1ccccc1 | 81.13 | 121 | 84.69 | 84.87 | 84.87 | 49.85 | 104 | 62.47 | 91.49 | 75.75 | 99.95 | 93.96 | 100 | 107 | 91.39 | 102 | 87.29 | 53.89 | 94.36 | 80.44 | Activity [21]: 84.74%; Activity [22]: 111%; Activity [23]: 90.58%; Activity [24]: 114%; Activity [25]: 90.52%; Activity [26]: 81.99%; Activity [27]: 87.56%; Activity [28]: 77.32%; Activity [29]: 112%; Activity [30]: 83.75%; Activity [31]: 93.79%; Activity [32]: 88.79%; Activity [33]: 92.43%; Activity [34]: 73.53%; Activity [35]: 86.44%; Activity [36]: 77.57%; Activity [37]: 103%
